Data reported in ChEMBL document CHEMBL4732102, “Sustainable, three-component, one-pot procedure to obtain active anti-flavivirus agents” (Eur J Med Chem, 2021).
Calls of active or inactive are those of the source. No cut-off for these calls is given here.

Experiments:
[1] = Selectivity index, ratio of CC50 for human Huh-7 cells to EC50 for dengue virus 2 EDEN 3295 infected in human Huh-7 cells; assay type: toxicity, cell-based; details: read-out: Ratio CC50/EC50
[2] = Selectivity index, ratio of CC50 for human Huh-7 cells to EC50 for Zika virus H/PF/2013 infected in human Huh-7 cells; assay type: toxicity, cell-based; details: read-out: Ratio CC50/EC50
dengue virus type 2 [3] = assay: Inhibition of Dengue virus 2 full length NS5 RNA-dependent RNA polymerase assessed as reduction in elongation activity at 30 uM incubated for 1 hr relative to control
In short: (§1)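 Elongation (primer-dependent) assay: 100 nM full-length DENV-2 NS5, 100 nM U30-3'UTR template and 3 µM Atto-ATP in 50 mM Tris-HCl pH 7.5, 10 mM KCl, 0.5 mM MnCl2, Triton and 10 µM cysteine. Run 1 h at 37 °C; stopped with alkaline phosphatase and AttoPhos fluorescence read at 422/566 nm. Single point at 30 µM; IC50 is average ± SE of one experiment in duplicate.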

[4] = (§2) Cytotoxicity against human Huh-7 cells assessed as reduction in cell viability incubated for 48 hrs by celltiter glo luminescent assay; assay type: cell-based; details: Huh-7 cells
In short: (§3)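 Huh-7 cells (2 × 10^4 seeded, DMEM with 10% FBS) exposed to compound for 48 h at 37 °C. Viability read by CellTiter-Glo luminescence as percent of untreated control. CC50 derived from the viability curve.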

[5] = Inhibition of Dengue virus 2 full length NS5 RNA-dependent RNA polymerase assessed as reduction in elongation activity incubated for 1 hr; set-up: species or system dengue virus type 2; in short: as §1
dengue virus type 2 [6] = assay: Inhibition of Dengue virus 2 full length NS5 RNA-dependent RNA polymerase assessed as reduction in de novo initiation activity at 30 uM incubated for 1 hr relative to control
In short: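 De novo initiation assay: 100 nM full-length DENV-2 NS5 with 100 nM in vitro transcribed DENV-2 5'UTR-3'UTR RNA, 20 µM each of ATP, GTP and UTP, and 5 µM Atto-CTP. Buffer Tris-HCl pH 7.5 with KCl, 1 mM MgCl2, 0.3 mM MnCl2, Triton X-100 and 10 µM cysteine. Compound at 30 µM; 1 h at 37 °C. Read-out by alkaline phosphatase-released AttoPhos fluorescence (422/566 nm).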

dengue virus type 2 [7] = assay: Antiviral activity against dengue virus 2 EDEN 3295 infected in human Huh-7 cells assessed as reduction in virus replication incubated for 48 hrs by plaque reduction assay; assay type: functional, organism-based; details: EDEN 3295, Huh-7, 48 h
In short: (§4)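 Huh-7 cells (1 × 10^5 seeded) infected 1 h at 37 °C with ZIKV H/PF/2013 at MOI 0.5 or DENV-2 EDEN3295 at MOI 0.3. Dose–response treatment from 0.01 to 100 µM followed, 24 h for ZIKV and 48 h for DENV-2. Supernatant titre measured by BHK-21 plaque assay. EC50 taken from a sigmoidal fit of titre versus concentration; average ± SE of one experiment in duplicate.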

Zika virus [8] = assay: Antiviral activity against Zika virus H/PF/2013 infected in human Huh-7 cells assessed as reduction in virus replication at 10 uM incubated for 24 hrs by plaque reduction assay relative to control; assay type: functional; set-up: scale not given: the % may be the effect or the level left
In short: (§5)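 Huh-7 cells (1 × 10^5 seeded) infected 1 h at 37 °C with DENV-2 EDEN3295 (MOI 0.3) or ZIKV H/PF/2013 (MOI 0.5). Infected cells then treated at a single 10 µM concentration, 24 h for ZIKV and 48 h for DENV-2. Clarified supernatant titred by BHK-21 plaque assay. Viral titre reduction expressed as percent inhibition.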

Zika virus [9] = assay: Antiviral activity against Zika virus H/PF/2013 infected in human Huh-7 cells assessed as reduction in virus replication incubated for 24 hrs by plaque reduction assay; assay type: functional, organism-based; details: H/PF/2013, Huh-7, 24 h; in short: as §4
dengue virus type 2 [10] = assay: Antiviral activity against dengue virus 2 EDEN 3295 infected in human Huh-7 cells assessed as reduction in virus replication at 10 uM incubated for 48 hrs by plaque reduction assay relative to control; assay type: functional; set-up: scale not given: the % may be the effect or the level left; in short: as §5
Huh-7 = assay: as §2; assay type: cell-based; details: huh-7, 48 h; in short: as §3

Structure (SMILES)	selectivity ratio [1]	selectivity ratio [2]	inhibition (dengue virus type 2 [3])	CC50 at 48 h [4]	IC50 ([5]; read-out: IC50)	inhibition (dengue virus type 2 [6])	EC50 (dengue virus type 2 [7])	Activity (Zika virus [8])	EC50 (Zika virus [9])	IC50 [5]	Activity (dengue virus type 2 [10])	CC50 (Huh-7)
C#C[C@@]1(O)[C@H](O)[C@@H](CO)O[C@H]1n1ccc2c(N)ncnc21	100	> 100										
O=C(NCC1(C(=O)O)CC1)c1cc(-c2ccccc2)c(=O)n2c1sc1ccc(OC3CCCCC3)cc12	13.3		96.7%	100 µM	17.8 µM	68.1%	7.5 µM	15.8%				
C[C@H](CO)NC(=O)c1cc(-c2ccccc2)c(=O)n2c1sc1ccc(OC3CCCCC3)cc12	3	2.4	42.7%	17.9 µM		inactive	5.8 µM		7.3 µM	Not Active		
NC(=O)CCNC(=O)c1cc(-c2ccccc2)c(=O)n2c1sc1ccc(OC3CCCCC3)cc12	58	7.1	37.2%	52.3 µM		inactive	0.9 µM		7.3 µM	Not Active		
CC(C)(CC(=O)O)NC(=O)c1cc(-c2ccccc2)c(=O)n2c1sc1ccc(OC3CCCCC3)cc12	32		95.9%	100 µM	23.2 µM	81.5%	3.1 µM	10.6%				
C[C@@H](CO)NC(=O)c1cc(-c2ccccc2)c(=O)n2c1sc1ccc(OC3CCCCC3)cc12	20	2.6	42.5%	21.7 µM		inactive	1.1 µM		8.1 µM	Not Active		
O=C(c1cc(-c2ccccc2)c(=O)n2c1sc1ccc(OC3CCCCC3)cc12)N1CCCC(O)C1 (racemic)	17	2	36.9%	22.2 µM		inactive	1.3 µM		11.1 µM	Not Active		
O=C(O)CC(NC(=O)c1cc(-c2ccccc2)c(=O)n2c1sc1ccc(OC3CCCCC3)cc12)c1ccccc1 (racemic)	83	20	96.2%	100 µM	10.4 µM	79.3%	1.2 µM		5 µM			
O=C(O)C1CCN(C(=O)c2cc(-c3ccccc3)c(=O)n3c2sc2ccc(OC4CCCCC4)cc23)C1 (racemic)	> 15.6	> 12.2	64.6%	> 100 µM		11%	6.4 µM		8.2 µM	Not Active		
CC(C)C(CC(=O)O)NC(=O)c1cc(-c2ccccc2)c(=O)n2c1sc1ccc(OC3CCCCC3)cc12 (racemic)	12		92.8%	100 µM	22.1 µM	75%	8.4 µM	47.4%				
CC(CC(=O)O)NC(=O)c1cc(-c2ccccc2)c(=O)n2c1sc1ccc(OC3CCCCC3)cc12 (racemic)			69.3%			22.7%		29%		Not Active	68.1%	Not Active
O=C(O)C1CCCN(C(=O)c2cc(-c3ccccc3)c(=O)n3c2sc2ccc(OC4CCCCC4)cc23)C1 (racemic)			64.9%			inactive		26.3%		Not Active	65.3%	Not Active
